Measurements taken from ChEMBL document CHEMBL3259704, “Second generation steroidal 4-aminoquinolines are potent, dual-target inhibitors of the botulinum neurotoxin serotype A metalloprotease and P. falciparum malaria” (J Med Chem, 2014).

Assays:
Plasmodium falciparum [1] = experiment: Resistance index, ratio of IC50 for CQ-resistant, MFQ-susceptible Plasmodium falciparum W2 clone Indochina 1 isolate to IC50 for CQ, MFQ-susceptible Plasmodium falciparum D6 clone Sierra 1/UNC isolate; type: functional
[2] = target: Botulinum neurotoxin type A (Clostridium botulinum, UniProt P0DPI0); experiment: Inhibition of Clostridium botulinum recombinant BoNT/A light chain using N-terminal acetylated, C-terminal aminated SNAP-25 (187-203) as substrate by reverse-phase HPLC analysis
Procedure, shortened: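 Same HPLC LC cleavage assay (pH 7.3 HEPES/Tween, BSA, excess Zn, 37 °C). […] Ki comes from velocity versus substrate at several inhibitor levels, globally fit to a competitive model.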

Plasmodium falciparum [3] = experiment: Antimalarial activity against CQ, MFQ-resistant Plasmodium falciparum TM91C235 clone Southeast asian isolate assessed as inhibition of parasite proliferation by MSF assay; type: functional, organism-based
Procedure, shortened: (§1)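 SYBR Green I fluorescence (MSF) microtiter drug-sensitivity assay: malarial DNA content is the measure of in vitro parasite proliferation. Resistance index is the IC90 ratio of the resistant strain to D6.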

[4] = Selectivity index, ratio of IC50 for human HepG2 cells to IC50 for CQ-resistant, MFQ-susceptible Plasmodium falciparum W2 clone Indochina 1 isolate; type: toxicity, cell-based; conditions: read-out: Ratio IC50
[5] = Selectivity index, ratio of IC50 for human HepG2 cells to IC50 for CQ, MFQ-susceptible Plasmodium falciparum D6 clone Sierra 1/UNC isolate; type: toxicity, cell-based; conditions: read-out: Ratio IC50
[6] = Half life in mouse liver microsomes; type: ADME; conditions: liver microsomes
[7] = Half life in human liver microsomes; type: ADME; conditions: liver microsomes
Plasmodium falciparum [8] = experiment: Antimalarial activity against CQ, MFQ-susceptible Plasmodium falciparum D6 clone Sierra 1/UNC isolate assessed as inhibition of parasite proliferation by MSF assay; type: functional, organism-based; procedure, shortened: as §1
HepG2 = experiment: Cytotoxicity against human HepG2 cells assessed as cell viability after 48 hrs by MTT assay; type: cell-based; conditions: HepG2, 48 h
Plasmodium falciparum [9] = experiment: Antimalarial activity against CQ-resistant, MFQ-susceptible Plasmodium falciparum W2 clone Indochina 1 isolate assessed as inhibition of parasite proliferation by MSF assay; type: functional, organism-based; procedure, shortened: as §1
[10] = target: Botulinum neurotoxin type A (Clostridium botulinum) (UniProt P0DPI0); experiment: Inhibition of Clostridium botulinum recombinant BoNT/A light chain using N-terminal acetylated, C-terminal aminated SNAP-25 (187-203) as substrate at 20 uM by reverse-phase HPLC analysis
Procedure, shortened: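 Recombinant BoNT/A LC with SNAP-25 187–203 peptide substrate in 40 mM HEPES–0.05% Tween, pH 7.3, with 0.5 mg/mL BSA and 50 μM excess Zn, at 37 °C. Quenched with TFA; reverse-phase HPLC product/substrate peak areas give percent inhibition, run in duplicate.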

Plasmodium falciparum [11] = experiment: Resistance index, ratio of IC50 for CQ, MFQ-resistant Plasmodium falciparum TM91C235 clone Southeast asian isolate to IC50 for CQ, MFQ-susceptible Plasmodium falciparum D6 clone Sierra 1/UNC isolate; type: functional
[12] = Selectivity index, ratio of IC50 for human HepG2 cells to IC50 for CQ, MFQ-resistant Plasmodium falciparum TM91C235 clone Southeast asian isolate; type: toxicity, cell-based; conditions: read-out: Ratio IC50

Chain of Botulinum neurotoxin type A (Clostridium botulinum) (P0DPI0 2-448 limits assumed): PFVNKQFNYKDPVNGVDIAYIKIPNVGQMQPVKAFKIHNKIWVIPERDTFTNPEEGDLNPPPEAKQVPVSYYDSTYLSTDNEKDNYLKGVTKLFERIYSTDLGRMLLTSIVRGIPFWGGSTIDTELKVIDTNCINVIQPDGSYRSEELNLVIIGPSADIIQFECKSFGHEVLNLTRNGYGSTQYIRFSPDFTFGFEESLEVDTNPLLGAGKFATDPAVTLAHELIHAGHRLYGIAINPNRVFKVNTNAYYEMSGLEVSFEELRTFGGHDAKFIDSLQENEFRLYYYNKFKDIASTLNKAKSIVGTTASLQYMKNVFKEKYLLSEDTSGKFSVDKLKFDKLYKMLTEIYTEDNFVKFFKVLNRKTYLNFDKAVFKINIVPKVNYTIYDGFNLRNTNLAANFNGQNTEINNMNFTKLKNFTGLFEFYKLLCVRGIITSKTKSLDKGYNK
Chain of Botulinum neurotoxin type A (P0DPI0 2-448 limits assumed): as above

CC(=O)O[C@H]1C[C@H]2[C@@H]([C@H](OC(C)=O)C[C@@H]3C[C@H](N(C)C)CC[C@@]32C)[C@@H]2CC[C@H]([C@H](C)CCCNCCNc3ccnc4cc(Cl)ccc34)[C@@]12C
Ratio IC50 (Plasmodium falciparum [1]): 47
IC50 [2]: 1020 nM
IC50 (Plasmodium falciparum [3]): 32.4 nM
selectivity ratio [4]: 714
selectivity ratio [5]: 333
half-life [6]: 1 h
half-life [7]: 1 h
IC50 (Plasmodium falciparum [8]): 42.3 nM
IC50 (HepG2): 14100 nM
IC50 (Plasmodium falciparum [9]): 19.7 nM
inhibition [10]: 93.5%
Ratio IC50 (Plasmodium falciparum [11]): 0.77
selectivity ratio [12]: 435
